pIC50: −log10 of the molar value. In brackets after ≈: the same amount, converted by molar mass. Activity calls are given as the source filed them. No cut-off for these calls is given here. Residues, ends and D or L forms follow the SMILES beside them.
What was measured:
Pseudomonas aeruginosa [1] = assay: Antibacterial activity against Pseudomonas aeruginosa PA14 infected in CD-1 IGS mouse model of scarification skin infection assessed as reduction in bacterial counts at 64 uM measured on day 4 post-infection relative to control; type: functional
In short: (§1)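 Six-week-old female CD-1 IGS mice under isoflurane, back shaved, superficial skin abrasions sparing the dermis. Five minutes later, 5 x 10^7 CFU in 50 μL PBS applied to the wound. Two days later, peptide applied to the same area at 64 µM in 20 µL. Infected skin excised and homogenized for CFU counts two and four days post-infection. Four mice per group, two independent experiments; one-way ANOVA with Dunnett's test.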

Staphylococcus aureus [2] = assay: Antibacterial activity against methicillin-resistant Staphylococcus aureus isolate 713623 incubated for 18 hrs by spectrophotometry; type: functional; settings: isolate 713623, 18 h
In short: (§2)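 Broth microdilution per CLSI in Mueller-Hinton broth; inocula from three colonies grown overnight at 37 °C, 200 rpm; final 2-5 x 10^5 CFU/mL. Peptides tested at 2 to 32 μM; chloramphenicol at same concentrations as positive control. Plates incubated 37 °C, 18 h; growth read at 600 nm. Three independent experiments.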

Klebsiella pneumoniae [3] = assay: Antibacterial activity against KPC+ Klebsiella pneumoniae isolate 001825971 incubated for 18 hrs by spectrophotometry; type: functional; settings: isolate 001825971, 18 h
In short: (§3)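 Broth microdilution per CLSI in Mueller-Hinton broth. Three colonies grown overnight in MHB at 37 °C, 200 rpm; final inoculum 2-5 x 10^5 CFU/mL. Peptides tested at 2 to 32 μM, chloramphenicol as positive control at the same concentrations. Incubated 18 h at 37 °C, OD600 read. MIC taken as lowest inhibiting concentration; three independent experiments.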

HUVEC = assay: Cytotoxicity in HUVEC assessed as reduction in cell viability incubated for 2 hrs by MTT assay; type: cell-based; settings: Homo sapiens
In short: (§4)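 Cells grown at 37 °C, 5% CO2, passages 2–10, seeded 5 x 10^3 cells/well, attached 24 h. Media refreshed, then peptides added at final 0.781 to 100 μM. Viability reagent added after 2 h, followed by 4 h further incubation. Supernatant replaced by DMSO, absorbance read at 600 nm. Three independent experiments.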

Pseudomonas aeruginosa [4] = assay: Antibiofilm activity against 2 day-old preformed Pseudomonas aeruginosa PAO1 assessed as induction of biofilm eradication at 16 uM incubated for 24 hrs by SYTO-9 dye based by confocal microscopy; type: functional, organism-based
In short: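 Flow-cell biofilms: chambers inoculated with overnight culture diluted to OD600 ~0.5, grown in BM2 with 0.4% glucose. Established biofilms then given continuous flow of peptide at 16 µM in BM2 for 24 h. Stained with SYTO-9 (live) and propidium iodide (dead), imaged by confocal microscopy with 3D reconstruction. Two independent experiments.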

Pseudomonas aeruginosa [5] = assay: Antibacterial activity against Pseudomonas aeruginosa PA14 infected in CD-1 IGS mouse model of scarification skin infection assessed as reduction in bacterial counts at 64 uM measured on day 2 post-infection relative to control; type: functional; in short: as §1
Pseudomonas aeruginosa [6] = assay: Antibacterial activity against Pseudomonas aeruginosa PAO1 incubated for 18 hrs by spectrophotometry; type: functional; settings: PAO1, 18 h; in short: as §3
HT-29 = assay: Cytotoxicity in human HT-29 cells assessed as reduction in cell viability incubated for 2 hrs by MTT assay; type: functional, cell-based; settings: HT-29, 2 h
Escherichia coli [7] = assay: Antibacterial activity against Escherichia coli ATCC 25922 incubated for 18 hrs by spectrophotometry; type: functional; settings: ATCC 25922, 18 h; in short: as §3
Enterobacter cloacae = assay: Antibacterial activity against Enterobacter cloacae isolate 1383251 incubated for 18 hrs by spectrophotometry; type: functional; settings: isolate 1383251, 18 h; in short: as §3
Staphylococcus aureus [8] = assay: Antibacterial activity against Staphylococcus aureus ATCC 12600 incubated for 18 hrs by spectrophotometry; type: functional; settings: ATCC 12600, 18 h; in short: as §3
Staphylococcus aureus [9] = assay: Antibacterial activity against Staphylococcus aureus ATCC 25923 incubated for 18 hrs by spectrophotometry; type: functional; settings: ATCC 25923, 18 h; in short: as §2
Pseudomonas aeruginosa [10] = assay: Antibacterial activity against Pseudomonas aeruginosa PA14 infected in CD-1 IGS mouse model of scarification skin infection assessed as reduction in bacterial counts at 64 uM measured on day 2 to 4 post-infection relative to control; type: functional, organism-based; settings: TDE = time-dependent effect; in short: as §1
Acinetobacter baumannii = assay: Antibacterial activity against Acinetobacter baumannii isolate 003326263 incubated for 18 hrs by spectrophotometry; type: functional; settings: isolate 003326263, 18 h; in short: as §3
PC-3 = assay: Cytotoxicity in human PC3 cells assessed as reduction in cell viability incubated for 2 hrs by MTT assay; type: functional, cell-based; settings: PC-3, 2 h
MCF7 = assay: Cytotoxicity in human MCF7 cells assessed as reduction in cell viability incubated for 2 hrs by MTT assay; type: functional, cell-based; settings: MCF7, 2 h
Klebsiella pneumoniae [11] = assay: Antibacterial activity against Klebsiella pneumoniae ATCC 13883 incubated for 18 hrs by spectrophotometry; type: functional; settings: ATCC 13883, 18 h; in short: as §3
Escherichia coli [12] = assay: Antibacterial activity against Escherichia coli BL21 incubated for 18 hrs by spectrophotometry; type: functional; settings: BL21, 18 h; in short: as §3
3T3-L1 = assay: Cytotoxicity in mouse 3T3L1 cells assessed as reduction in cell viability incubated for 2 hrs by MTT assay; type: cell-based; settings: 3T3-L1, 2 h; in short: as §4
Pseudomonas aeruginosa [13] = assay: Antibacterial activity against Pseudomonas aeruginosa PA14 incubated for 18 hrs by spectrophotometry; type: functional; settings: PA14, 18 h; in short: as §3
Escherichia coli [14] = assay: Antibacterial activity against KPC+ Escherichia coli isolate 001812446 incubated for 18 hrs by spectrophotometry; type: functional; settings: isolate 001812446, 18 h; in short: as §3
[15] = Induction of hemolysis in human RBC at 100 uM incubated for 1 hr relative to control; type: cell-based, Erythrocyte; settings: red blood cells (RBC), read-out: Activity
In short: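 Human erythrocytes from healthy volunteers, washed three times in PBS, used as a 0.25% suspension in PBS. Peptides serially diluted, top concentration 100 μM per well. Incubated 1 h at 37 °C, then centrifuged, and supernatant absorbance read at 415 nm. PBS was the negative control and 1% Triton X-100 the 100% lysis control. Three replicates.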

Pseudomonas aeruginosa [16] = assay: Antibacterial activity against bioluminescent Pseudomonas aeruginosa H1001 incubated for 4 hrs by luminescence based assay; type: functional; settings: H1001, 4 h
In short: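 Crude peptides released from cellulose spots, two-fold diluted in BM2 (62 mM potassium phosphate pH 7, 2 mM MgSO4, 10 μM FeSO4, 0.4% glucose). Strain fliC::luxCDABE grown in LB to OD600 0.4, diluted 4:100 into BM2, mixed 1:1 with peptide (128 to 2 μM). Shaken 50 rpm, 4 h, 37 °C. Activity scored as luminescence reduction versus untreated cells.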

| SMILES | MIC (Staphylococcus aureus [2]) | MIC (Klebsiella pneumoniae [3]) | pIC50 (HUVEC) | Activity (Pseudomonas aeruginosa [4]) | fold change (FC) (Pseudomonas aeruginosa [5]) | MIC (Pseudomonas aeruginosa [6]) | pIC50 (HT-29) | MIC (Escherichia coli [7]) | MIC (Enterobacter cloacae) | MIC (Staphylococcus aureus [8]) | MIC (Staphylococcus aureus [9]) | Activity (Pseudomonas aeruginosa [10]) | MIC (Acinetobacter baumannii) | pIC50 (PC-3) | pIC50 (MCF7) | MIC (Klebsiella pneumoniae [11]) | MIC (Escherichia coli [12]) | pIC50 (3T3-L1) | MIC (Pseudomonas aeruginosa [13]) | MIC (Pseudomonas aeruginosa [16]) | also measured |
| --- | --- | --- | --- | --- | --- | --- | --- | --- | --- | --- | --- | --- | --- | --- | --- | --- | --- | --- | --- | --- | --- |
| CC[C@H](C)[C@H](N)C(=O)N[C@@H](CC(N)=O)C(=O)N[C@@H](CC(C)C)C(=O)N[C@@H](CCCCN)C(=O)N[C@@H](C)C(=O)N[C@@H](CC(C)C)C(=O)N[C@@H](C)C(=O)N[C@@H](C)C(=O)N[C@@H](CC(C)C)C(=O)N[C@@H](C)C(=O)N[C@@H](CCCCN)C(=O)N[C@@H](CCCCN)C(=O)N[C@H](C(=O)N[C@@H](CC(C)C)C(=O)O)[C@@H](C)CC | > 32 µM | > 32 µM | 4.30 | inactive | 100 | 8 µM (≈ 11.8 µg/mL) | 4.60 | 32 µM (≈ 47.4 µg/mL) | > 32 µM | 8 µM (≈ 11.8 µg/mL) | > 32 µM | Tde | > 32 µM | 4.90 | 4.60 | > 32 µM | 2 µM (≈ 2.96 µg/mL) | 4.90 | 8 µM (≈ 11.8 µg/mL) | – | Activity (Pseudomonas aeruginosa [1]): Active; MIC (Escherichia coli [14]): > 32 µM; hemolysis at 1 h, 100 µM [15]: 45% |
| CC[C@H](C)[C@H](N)C(=O)N[C@@H](CCCCN)C(=O)N[C@@H](CC(C)C)C(=O)N[C@@H](CC(C)C)C(=O)N[C@@H](C)C(=O)N[C@@H](CCCNC(=N)N)C(=O)N[C@H](C(=O)N[C@@H](C)C(=O)N[C@@H](CC(C)C)C(=O)N[C@@H](CCCCN)C(=O)N[C@H](C(=O)N[C@@H](CCCCN)C(=O)N[C@H](C(=O)N[C@@H](CC(C)C)C(=O)O)[C@@H](C)CC)[C@@H](C)CC)[C@@H](C)CC (H-IKLLARIALKIKIL-OH) | – | – | – | – | – | – | – | – | – | – | – | – | – | – | – | – | – | – | – | 30 µM (≈ 48.2 µg/mL) | – |
| CC[C@H](C)[C@H](N)C(=O)N[C@@H](CC(N)=O)C(=O)N[C@@H](CCCCN)C(=O)N[C@H](C(=O)N[C@@H](C)C(=O)N[C@@H](CC(C)C)C(=O)N[C@@H](CCCNC(=N)N)C(=O)N[C@H](C(=O)N[C@@H](CC(C)C)C(=O)N[C@@H](C)C(=O)N[C@@H](CCCCN)C(=O)N[C@H](C(=O)N[C@H](C(=O)N[C@@H](CC(C)C)C(=O)O)[C@@H](C)CC)[C@@H](C)CC)[C@@H](C)CC)[C@@H](C)CC (H-INKIALRILAKIIL-OH) | – | – | – | – | – | – | – | – | – | – | – | – | – | – | – | – | – | – | – | 30 µM (≈ 47.8 µg/mL) | – |
| CC[C@H](C)[C@H](N)C(=O)N[C@@H](CC(N)=O)C(=O)N[C@@H](CC(C)C)C(=O)N[C@@H](CCCCN)C(=O)N[C@@H](CCCCN)C(=O)N[C@@H](CC(C)C)C(=O)N[C@@H](C)C(=O)N[C@@H](C)C(=O)N[C@@H](CCCNC(=N)N)C(=O)N[C@H](C(=O)N[C@@H](CCCCN)C(=O)N[C@@H](CCCCN)C(=O)N[C@@H](CCCCN)C(=O)N[C@H](C(=O)O)[C@@H](C)CC)[C@@H](C)CC (H-INLKKLAARIKKKI-OH) | 8 µM (≈ 13.1 µg/mL) | > 32 µM | < 4.00 | Active | 100 | 4 µM (≈ 6.55 µg/mL) | < 4.00 | 4 µM (≈ 6.55 µg/mL) | > 32 µM | 4 µM (≈ 6.55 µg/mL) | 8 µM (≈ 13.1 µg/mL) | Tde | > 32 µM | < 4.00 | < 4.00 | > 32 µM | 2 µM (≈ 3.27 µg/mL) | < 4.00 | 4 µM (≈ 6.55 µg/mL) | 4 µM (≈ 6.55 µg/mL) | Activity (Pseudomonas aeruginosa [1]): Active; MIC (Escherichia coli [14]): 8 µM (≈ 13.1 µg/mL); hemolysis at 1 h, 100 µM [15]: 8% |
| CC[C@H](C)[C@H](NC(=O)[C@H](CCCCN)NC(=O)[C@H](CCCCN)NC(=O)[C@@H](NC(=O)[C@H](CCCCN)NC(=O)[C@H](C)NC(=O)[C@H](C)NC(=O)[C@H](CC(C)C)NC(=O)[C@H](CCCNC(=N)N)NC(=O)[C@H](CCCCN)NC(=O)[C@H](CC(C)C)NC(=O)[C@@H](NC(=O)[C@@H](N)CCCCN)[C@@H](C)CC)[C@@H](C)CC)C(=O)N[C@@H](CC(C)C)C(=O)O (H-KILKRLAAKIKKIL-OH) | > 32 µM | > 32 µM | < 4.00 | Active | 100 | 4 µM (≈ 6.54 µg/mL) | < 4.00 | 4 µM (≈ 6.54 µg/mL) | > 32 µM | 4 µM (≈ 6.54 µg/mL) | > 32 µM | Tde | > 32 µM | < 4.00 | < 4.00 | 8 µM (≈ 13.1 µg/mL) | 2 µM (≈ 3.27 µg/mL) | < 4.00 | 4 µM (≈ 6.54 µg/mL) | 4 µM (≈ 6.54 µg/mL) | fold change (FC) (Pseudomonas aeruginosa [1]): 1000; MIC (Escherichia coli [14]): 8 µM (≈ 13.1 µg/mL); hemolysis at 1 h, 100 µM [15]: 3% |
| CC[C@H](C)[C@H](NC(=O)[C@H](CCCCN)NC(=O)[C@H](C)NC(=O)[C@H](C)NC(=O)[C@H](CC(C)C)NC(=O)[C@H](CCCNC(=N)N)NC(=O)[C@H](CC(C)C)NC(=O)[C@H](C)NC(=O)[C@H](CC(C)C)NC(=O)[C@H](CCCCN)NC(=O)[C@H](CC(C)C)NC(=O)[C@H](CCCCN)NC(=O)[C@H](CCCCN)NC(=O)[C@H](CCSC)NC(=O)[C@@H]1CCCN1)C(=O)N[C@@H](C)C(=O)N1CCC[C@H]1C(=O)N[C@H](C(=O)N[C@@H](Cc1c[nH]c2ccccc12)C(=O)O)C(C)C (H-PMKKLKLALRLAAKIAPVW-OH) | – | – | – | – | 100 | – | – | – | – | – | – | – | – | – | – | – | – | – | – | – | – |

Reference: ChEMBL document CHEMBL4373721, “Computer-Aided Design of Mastoparan-like Peptides Enables the Generation of Nontoxic Variants with Extended Antibacterial Properties” (J Med Chem, 2019)
